ChEMBL document CHEMBL4725223, “Structure-activity relationship studies on the inhibition of the bacterial translation of novel Odilorhabdins analogues” (Bioorg Med Chem, 2020)
≈ marks a conversion by molar mass, not a printed value. Starred links: 1 amine or outer side, 2 acyl side, 3 side chain; linkers in the order of their positions; H or OH if unused. Non-standard residues stand in square brackets, D forms with d. Residues, ends and D or L forms follow the SMILES beside them. Dab(3S-OH) = NC[C@H](O)[C@H](N)C(=O)O; X1 = O=C([C@@H](CCCO)N[*:1])[*:2]; ΔZArg = N=C(N)NCC/C=C(\N)C(=O)O

What was measured:
[1] = molecular target: Bacterial 70S ribosome; test: Inhibition of ribosome-mediated translation in Cell-free Escherichia coli protein synthesis system using pCmGFP as plasmid incubated at 30 degreeC measured every 20 mins by invitro coupled transcription-translation system based fluorescence analysis; type: subcellular
In short: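 E. coli cell-free coupled transcription-translation; template was gfp amplified from pCmGFP and cloned into pEXP5-CT, 1 µg plasmid DNA added to start each reaction. Feed buffer added at 30 min. Run at 30 °C, fluorescence (ex 475/em 520 nm) read every 20 min. IC50 taken from the signal 1 h after feed buffer addition.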

[2] = test system: Escherichia coli; test: Antibacterial activity against efflux-defective (deltatolC) Escherichia coli ATCC 25922 by broth microdilution method; type: functional
In short: (§1)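 MIC read by CLSI broth microdilution (M07-A10) from direct colony suspension inocula. Reference strains came from ATCC: wild-type E. coli ATCC 25922 and K. pneumoniae ATCC 13883. An efflux-defective ΔtolC E. coli isogenic to ATCC 25922 was also used.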

[3] = test system: Klebsiella pneumoniae; test: Antibacterial activity against Klebsiella pneumoniae by CLSI based broth microdilution method; type: functional; in short: as §1
[4] = test system: Klebsiella pneumoniae; test: Antibacterial activity against wild type Klebsiella pneumoniae ATCC 13883 by CLSI based broth microdilution method; type: functional; in short: as §1
[5] = test system: Escherichia coli; test: Antibacterial activity against wild type Escherichia coli ATCC 25922 by CLSI based broth microdilution method; type: functional; in short: as §1
[6] = test system: Escherichia coli; test: Antibacterial activity against Escherichia coli by CLSI based broth microdilution method; type: functional; in short: as §1

Structure (SMILES) | IC50 [1] [µM] | other results
C[C@H](NC(=O)[C@H](CCN)NC(=O)[C@@H](N)CCCCN)C(=O)NCC(=O)N[C@H](CCCN)C(=O)N1CCC[C@H]1C(=O)N[C@@H](Cc1c[nH]cn1)C(=O)N[C@@H](CCCCN)C(=O)N/C(=C\CCNC(=N)N)C(=O)O | 17 | –
C[C@H](NC(=O)[C@@H](NC(=O)[C@@H](N)CCCCN)[C@@H](O)CN)C(=O)NCC(=O)N[C@H](CCCN)C(=O)N1CCC[C@H]1C(=O)N[C@@H](Cc1cnc[nH]1)C(=O)N[C@@H](CCCCN)C(=O)N/C(=C\CCNC(=N)N)C(=O)O | 0.5 | MIC [2]: 8 µg/mL (≈ 7.83 µM); MIC90 [3]: 8 µg/mL (≈ 7.83 µM); MIC [4]: 4 µg/mL (≈ 3.92 µM); MIC [5]: 8 µg/mL (≈ 7.83 µM); MIC90 [6]: 32 µg/mL (≈ 31.3 µM)
CNCCC[C@@H](NC(=O)CNC(=O)[C@H](C)NC(=O)[C@@H](NC(=O)[C@@H](N)CCCCN)[C@@H](O)CN)C(=O)N1CCC[C@H]1C(=O)N[C@@H](Cc1c[nH]cn1)C(=O)N[C@@H](CCCCN)C(=O)N/C(=C\CCNC(=N)N)C(=O)O | > 40 | –
CO[C@@H](CN)[C@H](NC(=O)[C@@H](N)CCCCN)C(=O)N[C@@H](C)C(=O)NCC(=O)N[C@H](CCCN)C(=O)N1CCC[C@H]1C(=O)N[C@@H](Cc1c[nH]cn1)C(=O)N[C@@H](CCCCN)C(=O)N/C(=C\CCNC(=N)N)C(=O)O | > 40 | –
C[C@H](N)CC[C@@H](NC(=O)CNC(=O)[C@H](C)NC(=O)[C@@H](NC(=O)[C@@H](N)CCCCN)[C@@H](O)CN)C(=O)N1CCC[C@H]1C(=O)N[C@@H](Cc1c[nH]cn1)C(=O)N[C@@H](CCCCN)C(=O)N/C(=C\CCNC(=N)N)C(=O)O | 17.9 | –
C[C@H](NC(=O)[C@@H](NC(=O)[C@@H](N)CCCCN)[C@H](O)CN)C(=O)NCC(=O)N[C@H](CCCN)C(=O)N1CCC[C@H]1C(=O)N[C@@H](Cc1c[nH]cn1)C(=O)N[C@@H](CCCCN)C(=O)N/C(=C\CCNC(=N)N)C(=O)O | > 40 | –
C[C@H](NC(=O)[C@@H](NC(=O)[C@@H](N)CCCCN)[C@@H](O)CN)C(=O)NCC(=O)N[C@H](CC[C@@H](C)N)C(=O)N1CCC[C@H]1C(=O)N[C@@H](Cc1c[nH]cn1)C(=O)N[C@@H](CCCCN)C(=O)N/C(=C\CCNC(=N)N)C(=O)O | > 40 | –
C[C@H](NC(=O)[C@@H](NC(=O)[C@@H](N)CCCCN)[C@@H](O)CN)C(=O)NCC(=O)N[C@H](CCN)C(=O)N1CCC[C@H]1C(=O)N[C@@H](Cc1c[nH]cn1)C(=O)N[C@@H](CCCCN)C(=O)N/C(=C\CCNC(=N)N)C(=O)O | 36.3 | –
C[C@H](NC(=O)[C@@H](NC(=O)[C@@H](N)CCCCN)[C@H](C)O)C(=O)NCC(=O)N[C@H](CCCN)C(=O)N1CCC[C@H]1C(=O)N[C@@H](Cc1c[nH]cn1)C(=O)N[C@@H](CCCCN)C(=O)N/C(=C\CCNC(=N)N)C(=O)O | > 40 | –
C[C@H](NC(=O)[C@@H](NC(=O)[C@@H](N)CCCCN)[C@@H](C)CN)C(=O)NCC(=O)N[C@H](CCCN)C(=O)N1CCC[C@H]1C(=O)N[C@@H](Cc1c[nH]cn1)C(=O)N[C@@H](CCCCN)C(=O)N/C(=C\CCNC(=N)N)C(=O)O | 26.7 | –
C[C@H](NC(=O)[C@@H](NC(=O)[C@@H](N)CCCCN)[C@@H](O)CCN)C(=O)NCC(=O)N[C@H](CCCN)C(=O)N1CCC[C@H]1C(=O)N[C@@H](Cc1c[nH]cn1)C(=O)N[C@@H](CCCCN)C(=O)N/C(=C\CCNC(=N)N)C(=O)O | 14.4 | –
C[C@H](NC(=O)[C@@H](NC(=O)[C@@H](N)CCCCN)[C@@H](O)[C@@H](C)N)C(=O)NCC(=O)N[C@H](CCCN)C(=O)N1CCC[C@H]1C(=O)N[C@@H](Cc1c[nH]cn1)C(=O)N[C@@H](CCCCN)C(=O)N/C(=C\CCNC(=N)N)C(=O)O | 10 | –
C[C@H](NC(=O)[C@@H](NC(=O)[C@@H](N)CCCCN)[C@@H](O)CN)C(=O)NCC(=O)N[C@](C)(CCCN)C(=O)N1CCC[C@H]1C(=O)N[C@@H](Cc1c[nH]cn1)C(=O)N[C@@H](CCCCN)C(=O)N/C(=C\CCNC(=N)N)C(=O)O | 18.1 | –
CCCC[C@@H](NC(=O)CNC(=O)[C@H](C)NC(=O)[C@@H](NC(=O)[C@@H](N)CCCCN)[C@@H](O)CN)C(=O)N1CCC[C@H]1C(=O)N[C@@H](Cc1c[nH]cn1)C(=O)N[C@@H](CCCCN)C(=O)N/C(=C\CCNC(=N)N)C(=O)O | > 40 | –
C[C@H](NC(=O)[C@H](CO)NC(=O)[C@@H](N)CCCCN)C(=O)NCC(=O)N[C@H](CCCN)C(=O)N1CCC[C@H]1C(=O)N[C@@H](Cc1c[nH]cn1)C(=O)N[C@@H](CCCCN)C(=O)N/C(=C\CCNC(=N)N)C(=O)O | > 40 | –
CC(=O)NCCC[C@@H](NC(=O)CNC(=O)[C@H](C)NC(=O)[C@@H](NC(=O)[C@@H](N)CCCCN)[C@@H](O)CN)C(=O)N1CCC[C@H]1C(=O)N[C@@H](Cc1c[nH]cn1)C(=O)N[C@@H](CCCCN)C(=O)N/C(=C\CCNC(=N)N)C(=O)O | > 40 | –
C[C@H](NC(=O)[C@@H](NC(=O)[C@@H](N)CCCCN)[C@@H](O)[C@H](C)N)C(=O)NCC(=O)N[C@H](CCCN)C(=O)N1CCC[C@H]1C(=O)N[C@@H](Cc1c[nH]cn1)C(=O)N[C@@H](CCCCN)C(=O)N/C(=C\CCNC(=N)N)C(=O)O | > 40 | –
C[C@H](NC(=O)[C@@H](NC(=O)[C@@H](N)CCCCN)[C@@H](O)CN)C(=O)NCC(=O)N[C@H](CCCCN)C(=O)N1CCC[C@H]1C(=O)N[C@@H](Cc1c[nH]cn1)C(=O)N[C@@H](CCCCN)C(=O)N/C(=C\CCNC(=N)N)C(=O)O | > 40 | –
CNC[C@H](O)[C@H](NC(=O)[C@@H](N)CCCCN)C(=O)N[C@@H](C)C(=O)NCC(=O)N[C@H](CCCN)C(=O)N1CCC[C@H]1C(=O)N[C@@H](Cc1c[nH]cn1)C(=O)N[C@@H](CCCCN)C(=O)N/C(=C\CCNC(=N)N)C(=O)O | 3.2 | MIC [2]: 64 µg/mL (≈ 61.8 µM); MIC [4]: 32 µg/mL (≈ 30.9 µM); MIC [5]: 64 µg/mL (≈ 61.8 µM)
C[C@H](NC(=O)[C@@H](NC(=O)[C@@H](N)CCCCN)[C@@H](O)CN)C(=O)NCC(=O)N[C@H](CCCO)C(=O)N1CCC[C@H]1C(=O)N[C@@H](Cc1c[nH]cn1)C(=O)N[C@@H](CCCCN)C(=O)N/C(=C\CCNC(=N)N)C(=O)O (H-K[Dab(3S-OH)]AG[X1]PHK[ΔZArg]-OH) | 1.3 | MIC [2]: > 64 µg/mL; MIC [4]: > 64 µg/mL; MIC [5]: > 64 µg/mL
C[C@H](NC(=O)[C@@H](NC(=O)[C@@H](N)CCCCN)[C@@H](O)C(C)(C)N)C(=O)NCC(=O)N[C@H](CCCN)C(=O)N1CCC[C@H]1C(=O)N[C@@H](Cc1c[nH]cn1)C(=O)N[C@@H](CCCCN)C(=O)N/C(=C\CCNC(=N)N)C(=O)O | > 40 | –
